Assay results collected from several papers.
Lines come from different studies, so protocols differ. ≈ marks a conversion by molar mass, not a printed value.

COc1cc(OC)cc(-c2c(-c3ccccn3)nc3n2CCC3)c1 — EC50 (Leishmania infantum; parasite growth; 5 days, intracellular, amastigote): 1.26 µM
O=C1NC(=S)N/C1=C\c1ccc(-c2ccc(N(c3ccccc3)c3ccccc3)cc2)c2ccccc12 — MBC (Streptococcus mutans; microbial killing, broth dilution; ATCC25175): > 1000 µg/mL
NC(=O)N1c2ccccc2C=Cc2ccccc21 — ED50 (MES seizures; rat; intraperitoneal): 6.5 mg/kg
COc1ccc(NC(=O)c2c(Nc3ccccc3)sc(C(=O)NN=Cc3ccc(C)cc3)c2NC(C)=O)cc1 — viability (HCT-116; cell growth or viability, SRB; 1 µM, 48 h): 76.4%
O=C1NC(=S)N/C1=C\c1ccc(-c2ccc(N(c3ccccc3)c3ccccc3)cc2)cc1 — MBC (Streptococcus pyogenes; microbial killing, broth dilution; ATCC19615): > 1000 µg/mL
COc1ccc(NC(=O)c2c(Nc3ccccc3)sc(C#N)c2NC(=O)CNc2ccc(Br)cc2)cc1 — viability (HCT-116; cell growth or viability, SRB; 1 nM, 48 h): 101%
O=C(O)CN1C(=O)/C(=C/c2ccc(-c3ccc(N(c4ccccc4)c4ccccc4)cc3)c3ccccc23)NC1=S — MBC (Streptococcus mutans; microbial killing, broth dilution; ATCC25175): > 1000 µg/mL
Fc1ccc(NCc2c(-c3ccccn3)nc3ccccn23)cc1 — EC50 (Leishmania infantum; parasite growth; 5 days, intracellular, amastigote): 12.6 µM
COc1ccc(NC(=O)c2c(Nc3ccccc3)sc(C#N)c2NC(=O)CNc2ccc(Cl)cc2)cc1 — viability (HCT-116; cell growth or viability, SRB; 100 µM, 48 h): 33.5%
COc1cccc(-c2nc3ccccn3c2Nc2ccc(F)cc2)n1 — EC50 (Leishmania infantum; parasite growth; 5 days, intracellular, amastigote): > 63.1 µM
COc1ccc(NC(=O)c2c(Nc3ccccc3)sc(C(=O)NN=Cc3ccc(Cl)cc3)c2NC(C)=O)cc1 — viability (HCT-116; cell growth or viability, SRB; 1 nM, 48 h): 101%
O=C1NC(=S)S/C1=C\c1ccc(-c2ccc(N(c3ccccc3)c3ccccc3)cc2)c2ccccc12 — MBC (Streptococcus pyogenes; microbial killing, broth dilution; ATCC19615): > 1000 µg/mL
COc1ccc(NC(=O)c2c(Nc3ccccc3)sc(C#N)c2NC(=O)CNc2ccc(OC)c(OC)c2)cc1 — viability (HCT-116; cell growth or viability, SRB; 1 µM, 48 h): 65.2%
COc1ccc(/C=C/c2coc3ccc(OC)cc3c2=O)cc1 — CC50 (HSC-2; cell growth or viability, MTT; 7 h): 20 µM
CC(=O)N(c1ccc(F)cc1)c1c(-c2ccccn2)nc2ccccn12 — IC50 (Leishmania infantum; parasite growth; intracellular, amastigote): > 64 µM
COc1ccc(NC(=O)c2c(Nc3ccccc3)sc(C#N)c2NC(=O)CNc2ccc([N+](=O)[O-])cc2)cc1 — viability (HCT-116; cell growth or viability, SRB; 1 nM, 48 h): 103%
O=C(O)CN1C(=O)/C(=C/c2ccc(-c3ccc(N(c4ccccc4)c4ccccc4)cc3)cc2)NC1=S — MIC (Streptococcus mutans; microbial growth, broth dilution; ATCC25175): 62.5 µg/mL (≈ 124 µM)
COc1ccc2nc(-c3cc(N(C)C)ccn3)c(N(C)c3ccc(F)cc3)n2c1 — EC50 (Leishmania infantum; parasite growth; intracellular, amastigote): 1.58 µM
COc1ccc2occ(/C=C/c3ccc(O)cc3)c(=O)c2c1 — CC50 (HSC-2; cell growth or viability, MTT; 7 h): 5.5 µM
O=C(O)CN1C(=O)/C(=C/c2c3ccccc3c(-c3ccc(N(c4ccccc4)c4ccccc4)cc3)c3ccccc23)SC1=S — MIC (Streptococcus mutans; microbial growth, broth dilution; ATCC25175): > 1000 µg/mL
COc1cccnc1-c1nc2ccccn2c1Nc1ccc(F)cc1 — EC50 (Leishmania infantum; parasite growth; 5 days, intracellular, amastigote): 31.6 µM
COc1ccc2occ(/C=C/c3cc(OC)c(OC)c(OC)c3)c(=O)c2c1 — CC50 (HSC-2; cell growth or viability, MTT; 6.7 h): 50 µM
COc1ccc(NC(=O)c2c(Nc3ccccc3)sc(C#N)c2NC(=O)CNc2ccc(C)cc2)cc1 — viability (HCT-116; cell growth or viability, SRB; 100 µM, 48 h): 60.3%
CS(=O)(=O)c1ccc2nc(-c3ccccn3)c(Nc3ccc(F)cc3)n2c1 — IC50 (Leishmania infantum; parasite growth; intracellular, amastigote): 32.5 µM
O=C(O)CN1C(=O)/C(=C/c2ccc(-c3ccc(N(c4ccccc4)c4ccccc4)cc3)cc2)SC1=S — MIC (Streptococcus mutans; microbial growth, broth dilution; ATCC25175): 1000 µg/mL (≈ 1910 µM)
COc1ccc(NC(=O)c2c(Nc3ccccc3)sc(C#N)c2NC(=O)CNc2ccccc2Cl)cc1 — viability (HCT-116; cell growth or viability, SRB; 0.1 µM, 48 h): 64.3%
O=C(O)CN1C(=O)/C(=C/c2ccc(-c3ccc(N(c4ccccc4)c4ccccc4)cc3)c3ccccc23)SC1=S — MIC (Streptococcus mutans; microbial growth, broth dilution; ATCC25175): 1000 µg/mL (≈ 1750 µM)
COc1cccnc1-c1nc2ccccn2c1N(C)c1ccc(F)cc1 — EC50 (Leishmania infantum; parasite growth; intracellular, amastigote): 1.58 µM
